Assay type in all cases: ADME, organism-based
Design in all cases: dose 5 mg/kg, dosed compound name [14C]-apixaban, route oral
Common to all, as to settings: in vivo

Series [1] relates to Brain. The experiment in a line: Biodistribution in female Sprague-Dawley rat brain at 5 mg/kg, po administered as single dose measured after 0.5 hrs. Put shortly: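 [14C]Apixaban (1.0 mg/mL, 20 μCi/mL in 0.5% Tween 80 in Labrafil) given as a single oral gavage of 5 mg/kg (100 μCi/kg) to fasted female SD rats, one rat per time point. Carcasses were frozen in hexane/dry ice and cut into 40 µm sagittal sections for QWBA against [14C]glucose standards. Brain radioactivity is reported as µg eq/g, with LLOQ 0.037 µg eq/g.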

In a further series the test system is Blood. The experiment in a line: Biodistribution in female Sprague-Dawley rat blood at 5 mg/kg, po administered as single dose measured after 72 hrs. Put shortly:
(§1)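 Quantitative whole-body autoradiography was run after a single 5 mg/kg (100 μCi/kg) oral gavage to fasted female or pregnant SD rats, one rat per time point. Carcasses were frozen in hexane/dry ice, and 40 µm sagittal sections were dried at −20°C for at least 48 h. Sections were exposed to a phosphor plate alongside [14C]glucose standards (0.001–6.5 µCi/g). Results are µg eq/g, with LLOQ 0.037 µg eq/g.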

The test system of series [2] is Brain. Put plainly: Biodistribution in pregnant Sprague-Dawley rat brain at 5 mg/kg, po administered as single dose measured after 4 hrs.
Series [3] deals with Brain. Put plainly: Biodistribution in pregnant Sprague-Dawley rat brain at 5 mg/kg, po administered as single dose measured after 24 hrs. Put shortly: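 Fasted pregnant SD rats (n=6, 270-319 g) each received one oral gavage dose of [14C]apixaban, 5 mg/kg (100 μCi/kg), in 0.5% Tween 80/Labrafil. One rat was killed at each of 0.5, 1, 4, 8, 24 and 48 h. Carcasses were frozen in hexane/dry ice, cut into 40 µm sagittal sections, exposed to phosphor plates and quantified against [14C]glucose standards as µg eq/g. LLOQ was 0.037 µg eq/g.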

The test system of another series is Adrenal gland. The experiment in a line: Biodistribution in male Sprague-Dawley rat adrenal gland at 5 mg/kg, po administered as single dose measured after 72 hrs. The essentials: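 Fasted male SD rats (225-252 g) each received one oral gavage dose of [14C]apixaban, 5 mg/kg (100 μCi/kg), in 0.5% Tween 80/Labrafil vehicle. One rat was killed per time point, from 0.5 to 168 h. Frozen carcasses were cut into 40 µm sagittal whole-body sections and read by QWBA phosphor imaging against [14C]glucose calibrants. Results are in µg apixaban eq/g; BLQ <0.037 µg eq/g.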

The next series concerns Muscle tissue. The experiment in a line: Biodistribution in pregnant Sprague-Dawley rat muscle at 5 mg/kg, po administered as single dose measured after 8 hrs.
For series [4], the system named is Rattus norvegicus. The experiment in a line: Biodistribution in fetal kidney of pregnant Sprague-Dawley rat at 5 mg/kg, po administered as single dose measured after 1 hr. The essentials: (§2)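 Pregnant rats, 270-319 g and fasted overnight, received [14C]apixaban by oral gavage at 100 μCi/kg in 0.5% Tween 80/Labrafil. One dam per time point was euthanized and frozen in hexane/dry ice. Fetal tissue radioactivity was measured by QWBA on 40 µm sagittal sections calibrated with [14C]glucose standards. Values are in µg eq/g, with LLOQ 0.037 μg eq/g.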

Series [5] relates to Rattus norvegicus. Put plainly: Biodistribution in female Sprague-Dawley rat kidney cortex at 5 mg/kg, po administered as single dose measured after 24 hrs. The essentials: as §1
In series [6] the test system is Rattus norvegicus. Put plainly: Biodistribution in fetal kidney of pregnant Sprague-Dawley rat at 5 mg/kg, po administered as single dose measured after 0.5 hrs. The essentials: as §2

For the compound `COc1ccc(-n2nc(C(N)=O)c3c2C(=O)N(c2ccc(N4CCCC[14C]4=O)cc2)CC3)cc1`, the Radiolabel recovery in the series with Brain [1] is listed as less than 0.037 ugequiv/g; with Blood it was “Not detected assumed BLQ”; in the series with Brain [2], less than 0.037 ugequiv/g; with Brain [3], “Not detected assumed BLQ”; in the series with Adrenal gland, “Not sampled as not visualised in autoradiograph”; in the series on Muscle tissue, 0.05 ugequiv/g. The Radiolabel recovery in the series on Rattus norvegicus [4] is listed as 0.2 ugequiv/g; in the series on Rattus norvegicus [5], “Not detected assumed BLQ”; in the series on Rattus norvegicus [6], 0.24 ugequiv/g.
